Assay results: the array DNA melting data of Ke et al. (doi:10.1101/2024.01.08.574731)

Tests used:
[1] = melting temperature; fluorescence melt of hairpins on a sequencing array, two-state fit, raised by 9.35 °C to match UV melts; conditions: sodium 0.088 M
How it was run: (§1)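 Hairpins were imaged by Cy3 fluorescence on a sequenced MiSeq flow cell with annealed Cy3 and quencher oligos, in 50 mM Na-HEPES pH 8.0, 25 mM NaCl, in 2.5 °C steps up to 60 °C. Bootstrapped two-state fits of normalised signals gave melting temperature and folding enthalpy. Four replicates were combined by inverse variance, and fitted temperatures were raised by 9.35 °C to match UV melts.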

[2] = folding enthalpy; higher = less favourable; fluorescence melt of hairpins on a sequencing array, two-state fit; conditions: sodium 0.088 M
How it was run: as §1

Row | Sequence | Tm [1] | folding enthalpy [2]
1 | GCTTTGGGAAACTGAAGC ((((..(....)..)))) | 35.2 °C | -31.6 kcal/mol
2 | GATCAGCACACTGATC ((((((....)))))) | 53.4 °C | -32.3 kcal/mol
3 | GTCCTTGGAAACAAAGAC (((.(((....))).))) | 30.4 °C | -13.3 kcal/mol
4 | GCTTCGCGAAAGCTAGGC ((.(.((....)).).)) | 35.2 °C | -17.3 kcal/mol
5 | GGATCCGAAAGGATCTCC ((((((....)))..))) | 53.6 °C | -9.17 kcal/mol
6 | GATCCAGTTATGGATC ((((((....)))))) | 58.4 °C | -46.4 kcal/mol
7 | GAAGCTGGAAACAGCTCC (.(((((....))))).) | 39 °C | -13.7 kcal/mol
8 | GATCCCATTGGGATC ((((((...)))))) | 65.5 °C | -31.9 kcal/mol
9 | GTGTTAACGAAAGTTCAC (((..(((....)))))) | 34.9 °C | -12.5 kcal/mol
10 | GGGCTCCGAAAGGACCC (((.(((....)))))) | 57.4 °C | -30.1 kcal/mol
11 | GGCCGTACGAAAGTAGCC (((..(((....)))))) | 42.3 °C | -22.6 kcal/mol
12 | GGCGTTCCGAAAGGAGCC (((..(((....)))))) | 51.7 °C | -20.5 kcal/mol
13 | GAAGGCGAAAGCCATTC ((((((....))).))) | 39.7 °C | -10.4 kcal/mol
14 | GTTCGTGGAAACGCGAAC (((((.(....).))))) | 55.3 °C | -41.3 kcal/mol
15 | GTGGACGAAAGTCAACAC ((((((....)))..))) | 45.9 °C | -15.3 kcal/mol
16 | GTCATAGCGAAAGCTGAC (((..(((....)))))) | 46.6 °C | -22.8 kcal/mol
17 | GAAGCCGAAAGGCTTTTC ((((((....)))..))) | 54.7 °C | -12 kcal/mol
18 | GGGTGACGAAAGTCCCCC (((.(((....))).))) | 57.9 °C | -28.2 kcal/mol
19 | GCGCCCGGAAACGGGCAC (.(((((....))))).) | 55.4 °C | -9.09 kcal/mol
20 | GCGTACGCACGC ((((....)))) | 56.9 °C | -17.1 kcal/mol
21 | GACCCAGGAAACTGGATC ((.((((....)))).)) | 38.8 °C | -17.9 kcal/mol
22 | GTGACCGAAAGGTCTCAC ((((((....)))..))) | 41.2 °C | -10.6 kcal/mol
23 | GTTCATGAAAATGAAC ((((((....)))))) | 52 °C | -33 kcal/mol

Row | Sequence | Tm [1] | folding enthalpy [2]
24 | GTAAGTCGAAAGACTAC (((.(((....)))))) | 39.5 °C | -16.9 kcal/mol
25 | GCCTCCCGAAAGGGCGGC (((.(((....))).))) | 61.3 °C | -34.4 kcal/mol
26 | GCTACGGGAAACCGTAGC (((((((....))))))) | 68.8 °C | -38.1 kcal/mol
27 | GGTGCACGAAAGTGTACC (((.(((....))).))) | 64.5 °C | -38 kcal/mol
28 | GCAATACGAAAGTATGC (((.(((....)))))) | 50.6 °C | -29.4 kcal/mol
29 | GTCATCGAAAGATGGAC ((((((....))).))) | 43.9 °C | -17.6 kcal/mol
30 | GCGAAAGGAAACTTCCGC (((.(((....))).))) | 42.5 °C | -27.1 kcal/mol
31 | GGGGACGAAAGTCACCCC ((((((....)))..))) | 63.3 °C | -12.7 kcal/mol
32 | GCATACACGAAAGTGTGC (((..(((....)))))) | 45.9 °C | -16.1 kcal/mol
33 | GCGCATCGAAAGATCGC (((.(((....)))))) | 55.8 °C | -37 kcal/mol
34 | GCACTTCGAAAGAATTGC (((.(((....))).))) | 42.6 °C | -31.6 kcal/mol
35 | GCGGCTGGAAACAGCTGC ((.((((....)))).)) | 63.6 °C | -39.1 kcal/mol
36 | GCTCCGCGAAAGCCGAGC ((((.((....)).)))) | 58.4 °C | -34.5 kcal/mol
37 | GGTATGGGAAACTGTACC ((((..(....)..)))) | 36.1 °C | -21.9 kcal/mol
38 | GCAGAACGAAAGTTGTGC (((.(((....))).))) | 55.4 °C | -32.1 kcal/mol
39 | GATCTAATTTTAGATC ((((((....)))))) | 44 °C | -34.2 kcal/mol
40 | GTATGACGAAAGTCCTAC (((.(((....))).))) | 38.9 °C | -24.3 kcal/mol
41 | GACTAAACGAAAGTTGTC (((..(((....)))))) | 34.9 °C | -19.6 kcal/mol
42 | GTTAGTCGAAAGACAAAC (((.(((....))).))) | 41.2 °C | -21.9 kcal/mol
43 | GCATACGAAAGTAACTGC ((((((....)))..))) | 31.1 °C | -13.6 kcal/mol
44 | GCTGACGGAAACGTTGGC ((..(((....)))..)) | 47 °C | -27.3 kcal/mol
45 | GCGTTATACGC ((((...)))) | 61.3 °C | -20.4 kcal/mol
46 | GATCCTGGACAGGATC ((((((....)))))) | 57.5 °C | -36.4 kcal/mol

Row | Sequence | Tm [1] | folding enthalpy [2]
47 | GTACTGGAAACAGTAC ((((((....)))))) | 54.7 °C | -36 kcal/mol
48 | GAGTCCGAAAGGAAGCTC ((((((....)))..))) | 37.4 °C | -17.6 kcal/mol
49 | GTACTACGAAAGTATTAC (((.(((....))).))) | 32.8 °C | -23.5 kcal/mol
50 | GATACACGAAAGTGAATC (((.(((....))).))) | 45.2 °C | -22.1 kcal/mol
51 | GCTGCGCGAAAGCGGTGC ((..(((....)))..)) | 55.1 °C | -19.6 kcal/mol
52 | GATCGGCATCCGATC ((((((...)))))) | 55.3 °C | -40.1 kcal/mol
53 | GATCTCCTACGAGATC ((((((....)))))) | 52.4 °C | -34.5 kcal/mol
54 | GCTGGTCCGAAAGGAAGC (((..(((....)))))) | 34.9 °C | -13.2 kcal/mol
55 | GTTATCGAAAGATAAAC ((((((....))).))) | 32.9 °C | -20.9 kcal/mol
56 | GGAACGGGAAACCGTCCC ((.((((....)))).)) | 48.2 °C | -18.5 kcal/mol
57 | GCGAAAAATCGC ((((....)))) | 36.2 °C | -9.87 kcal/mol
58 | GATCGTTGGCACGATC ((((((....)))))) | 52.5 °C | -32.1 kcal/mol
59 | GATCAGTTGACTGATC ((((((....)))))) | 53.5 °C | -37.3 kcal/mol
60 | GGGAATGGAAACACTCCC ((((.((....)).)))) | 36.9 °C | -29.3 kcal/mol
61 | AGAACCCGAAAGGCTTCT ((((.((....)).)))) | 33.6 °C | -17.7 kcal/mol
62 | GATCCCTCAGGGGATC ((((((....)))))) | 60.6 °C | -34.6 kcal/mol
63 | GCTGAGCGAAAGCTGGGC ((..(((....)))..)) | 50.3 °C | -19.8 kcal/mol
64 | GGTCGAGGAAACTCGATC (.(((((....))))).) | 52.2 °C | -30.7 kcal/mol
65 | GACGCCGGAAACGGCATC ((.((((....)))).)) | 43.4 °C | -11.4 kcal/mol
66 | GTTGTTGGAAACAATAAC (((.(((....))).))) | 39.6 °C | -20.3 kcal/mol
67 | GTGCGCGAAAGCGTACAC ((((((....)))..))) | 60.5 °C | -11.9 kcal/mol
68 | GAGTCCCGAAAGGGTCTC (((.(((....))).))) | 53 °C | -30.6 kcal/mol
69 | GTAAATGCGAAAGCATAC (((..(((....)))))) | 29.3 °C | -10.9 kcal/mol

Row | Sequence | Tm [1] | folding enthalpy [2]
70 | GTGGAGAAATCCAC (((((....))))) | 49.3 °C | -25.7 kcal/mol
71 | GATCTCCTCGAGATC ((((((...)))))) | 54.5 °C | -38.6 kcal/mol
72 | GCTACCGAAAGGTGAGC ((((((....))).))) | 51 °C | -23.3 kcal/mol
73 | GTGCTAGGAAACTAGTAC ((.((((....)))).)) | 44.9 °C | -33.5 kcal/mol
74 | GTTACGCGAAAGCGGAAC (((.(((....))).))) | 67.5 °C | -26.8 kcal/mol
75 | GCACACGAAAGTGGATGC ((((((....)))..))) | 45.6 °C | -17.9 kcal/mol
76 | GATGGGGGAAACCCCATC (((((((....))))))) | 65.4 °C | -31.2 kcal/mol
77 | GATCTCCAAGGAGATC ((((((....)))))) | 55.7 °C | -35 kcal/mol
78 | GCGTGGGGAAACTCACGC (((((.(....).))))) | 61.4 °C | -42.9 kcal/mol
79 | GCTATGCGAAAGCATTGC ((.((((....)))).)) | 60.3 °C | -30.2 kcal/mol
80 | GATCTGTATGCAGATC ((((((....)))))) | 54.9 °C | -38.8 kcal/mol
81 | GATCCCATACGGGATC ((((((....)))))) | 64.6 °C | -38.5 kcal/mol
82 | GGGCGCGAAAGCGCTCCC ((((((....)))..))) | 53.6 °C | -9.05 kcal/mol
83 | GTGGGAGGAAACTTCCGC (.((.((....)).)).) | 40.6 °C | -23.9 kcal/mol
84 | GCTCCCTCGAAAGAGAGC (((..(((....)))))) | 35.6 °C | -19.5 kcal/mol
85 | GAGAAGGGAAACCTCCTC (((.(((....))).))) | 28.8 °C | -17.7 kcal/mol
86 | GTATAATCGAAAGATTAC (((..(((....)))))) | 30 °C | -10.9 kcal/mol
87 | GGTCCGGGAAACTGGACC (((((.(....).))))) | 58.8 °C | -45.3 kcal/mol
88 | GTCTACGGAAACGTAGAC (((((((....))))))) | 61 °C | -46.2 kcal/mol
89 | GACTGCGAAAGCATCGTC ((((((....)))..))) | 47.1 °C | -12.2 kcal/mol
90 | GATCTTTTCAAGATC ((((((...)))))) | 47.7 °C | -36.3 kcal/mol
91 | GTGGACGAAAGTCGTCAC ((((((....)))..))) | 40.1 °C | -16.3 kcal/mol
92 | GATCAGTATACTGATC ((((((....)))))) | 54.3 °C | -45 kcal/mol
